Laboratory results as given in PubChem BioAssay.
The source made the active and inactive calls.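 Rule for the calls, unless noted: active = compounds giving at least 50% inhibition in the cell-based MKP-3 phosphatase rescue imaging test; inactive = the rest.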

Columns and labels:
[1] = inhibitors of TNFa-induced NFkB p65 translocation, primary screen, imaging, HUVEC, MLSMR starter and 10KST1 sets (AID 438;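 active = inhibition above 20% together with a positive visual image hit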;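 note: compound added about 3h40 before a 20 min TNFalpha stimulation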;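 for inhibition: signal is the nuclear over cytoplasmic p65 intensity ratio per well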); settings: HUVEC TNFa-induced p65 nuclear translocation; cell count: measured here: nuclei count (cytotoxicity indicator), at 2.08 µM; inhibition: at 2 µM, stronger effect = higher value, 0% TNFa-plus-vehicle, 100% no-TNFa wells
[2] = inhibitors of E-selectin induction by TNFa, primary screen, imaging, HUVEC, immunofluorescence, MLSMR starter and 10KST1 sets (AID 487;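 active = visually confirmed hit in the image check and inhibition above 20%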;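 for inhibition: signal is fraction of cell area covered by stained E-selectin grains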;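 for nuclei count: 100% = median nuclei count of all wells on the same plate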); settings: HUVEC TNFalpha-induced E-selectin immunofluorescence imaging, at 2 µM; inhibition: stronger effect = higher value; nuclei count: measured here: cell number, toxicity
[3] = DUSP6 inhibitors restoring Erk phosphorylation by chemical complementation, primary imaging in DUSP6-transfected HeLa (AID 609); settings: HeLa MKP-3 transfected, phospho-Erk imaging KS statistic, at 10 µM, cells stimulated with TPA for 15 min;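 for inhibition: phospho-Erk level distribution per well compared with pooled transfected vehicle control wells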
[4] = molecular target: Dual specificity protein phosphatase 6 (Homo sapiens) (UniProt Q16828); assay: as above; settings: HeLa MKP-3 transfected, phospho-Erk imaging KS statistic; at 10 µM; stronger effect = higher value; cells stimulated with TPA for 15 min
[5] = molecular target: Voltage-gated potassium channel subunit beta-2 (Rattus norvegicus) (UniProt P62483); assay: KvBeta enzyme negative modulators, primary screen, biochemical, NADPH fluorescence (AID 622;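 active = fluorescence slope higher than the sample average by over 3 SD, cut at about -0.22 in these data, passing the limit was not always enough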;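 note: slope of raw intensity against log time taken from 70 to 1610 s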); settings: recombinant KvBeta, 4-cyanobenzaldehyde reduction, at 10 µM, stronger effect = higher value
[6] = molecular target: Voltage-gated potassium channel subunit beta-2 (Rattus norvegicus) (UniProt P62483); assay: KvBeta positive modulators, primary screen, biochemical, NADPH fluorescence (AID 623;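 active = NADPH fluorescence slope more negative than the mean of all samples by about 3 SD, 99.7% confidence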;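 note: fluorescence intensity change per second fitted from 20 to 320 s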); settings: Recombinant KvBeta, NADPH fluorescence decrease slope, 10 min; at 10 µM; stronger effect = lower value
[7] = molecular target: Muscarinic acetylcholine receptor M4 (Homo sapiens) (UniProt P08173); assay: compounds altering M4/GIRK thallium flux, either direction, primary screen, M4 allosteric agonist project, cell-based, HEK293 M4/GIRK, BTC-AM (AID 625;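 active = fluorescence slope after compound addition differing from the mean of all tested samples at 99.7% confidence, mostly higher but some lower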;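 note: thallium influx through GIRK channels coupled to M4 in HEK293 cells with BTC-AM dye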); settings: at 10 µM, actives lie on both sides
In short: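 System: HEK293 cells with M4 receptor and GIRK channels | Incubation: Cells overnight at 37 °C, BTC-AM loading 1 h, reads 2 min total | Technique: Kinetic BTC-AM fluorescence sampled at 1 Hz, 10 s pre-addition baseline | Measure: Post-addition slope, 15–24 s, of baseline-normalized fluorescence | Control set: Carbachol positive, DMSO negative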

[8] = inhibitors of larval lipid processing in zebrafish, primary screen, whole organism, PED6 fluorescence, gall bladder and intestine (AID 686;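 active = a full or partial loss of lipid-probe fluorescence in the fish gall bladder, intestine or both, judged by eye; inactive = no fluorescence loss, or compound toxic to the fish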;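 note: larvae 5 to 7 days old with five fish per well; signal comes from phospholipase A2 cleavage of quenched PED6 carried via bile; overnight exposure to compound and PED6 before scoring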); settings: Zebrafish larvae PED6 lipid processing, fluorescence scoring; screened at 20 µM (by protocol)
In short: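 Test system – live zebrafish larvae aged 5-7 days, whole organism · Buffer or medium – E3 fish medium · Reagent – quenched phospholipase substrate PED6, 100 nM final, ingested by larvae · Doses – 20 µM single dose · Incubation – overnight compound and PED6 incubation · Technique – visual fluorescence microscopy scoring of gall bladder, gut · Read-out basis – visual per-well fluorescence inhibition score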

[9] = inhibitors of Chlamydomonas gravitaxis, primary screen, whole organism, Chlamydomonas reinhardtii, WT vs cilia-less mutant, absorbance, 96-well (AID 463189;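 active = inhibition at or above 50% relative to wild type and mutant plate controls; inactive = inhibition below 50%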;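 note: 0% = wild type cc124 cells in DMSO and 100% = ciliumless bld1 mutant cells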); settings: OD600 absorbance, 2 days, at 10 µM, stronger effect = higher value
[10] = measured here: cell density z-score
[11] = measured here: nuclear c-Myc green intensity z-score
[12] = measured here: nuclear pErk red intensity z-score, stronger effect = higher value

Chain of Voltage-gated potassium channel subunit beta-2 (Rattus norvegicus) (P62483 whole entry, looked up): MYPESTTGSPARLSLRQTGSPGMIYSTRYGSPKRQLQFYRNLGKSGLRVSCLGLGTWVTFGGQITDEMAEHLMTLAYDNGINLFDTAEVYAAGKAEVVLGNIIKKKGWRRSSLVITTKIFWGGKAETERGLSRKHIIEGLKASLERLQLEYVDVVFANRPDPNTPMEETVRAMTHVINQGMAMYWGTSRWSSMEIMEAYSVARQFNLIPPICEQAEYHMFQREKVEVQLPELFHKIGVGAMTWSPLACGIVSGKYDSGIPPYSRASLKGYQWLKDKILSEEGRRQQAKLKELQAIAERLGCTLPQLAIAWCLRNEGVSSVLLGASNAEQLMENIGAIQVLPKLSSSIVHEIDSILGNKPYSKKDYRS
Chain of Muscarinic acetylcholine receptor M4 (Homo sapiens) (P08173 whole entry, looked up): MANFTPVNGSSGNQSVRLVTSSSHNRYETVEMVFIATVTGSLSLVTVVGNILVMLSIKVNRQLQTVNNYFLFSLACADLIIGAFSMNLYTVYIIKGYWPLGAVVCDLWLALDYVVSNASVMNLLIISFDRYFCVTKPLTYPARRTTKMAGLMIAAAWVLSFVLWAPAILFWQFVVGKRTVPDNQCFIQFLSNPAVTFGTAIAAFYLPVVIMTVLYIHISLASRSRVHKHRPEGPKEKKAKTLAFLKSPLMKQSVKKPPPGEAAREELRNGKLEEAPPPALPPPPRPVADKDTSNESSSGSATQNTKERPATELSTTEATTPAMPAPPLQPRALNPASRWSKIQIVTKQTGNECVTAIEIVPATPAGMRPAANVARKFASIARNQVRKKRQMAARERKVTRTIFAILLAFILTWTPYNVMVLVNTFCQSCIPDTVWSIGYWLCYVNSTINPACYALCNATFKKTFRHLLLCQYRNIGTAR
Chain of Dual specificity protein phosphatase 6 (Homo sapiens) (Q16828 whole entry, looked up): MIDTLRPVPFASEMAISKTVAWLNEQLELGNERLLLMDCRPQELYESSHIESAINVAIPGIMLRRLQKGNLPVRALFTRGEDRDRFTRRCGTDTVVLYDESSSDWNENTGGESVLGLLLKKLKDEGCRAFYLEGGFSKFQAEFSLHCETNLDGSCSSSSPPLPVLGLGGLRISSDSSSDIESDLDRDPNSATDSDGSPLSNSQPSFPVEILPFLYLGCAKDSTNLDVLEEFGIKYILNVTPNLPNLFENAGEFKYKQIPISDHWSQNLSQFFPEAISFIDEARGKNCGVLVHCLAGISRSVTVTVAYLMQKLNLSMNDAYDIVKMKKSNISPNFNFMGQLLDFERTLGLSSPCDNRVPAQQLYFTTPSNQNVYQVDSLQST

| SMILES | cell count [1] | inhibition [1] | inhibition [2] | nuclei count [2] | z-score [3, 10] | z-score [3, 11] | z-score [3, 12] | inhibition [4] | fluorescence slope [5] | NADPH fluorescence slope [6] | fluorescence slope [7] | outcome [8] | inhibition [9] |
| --- | --- | --- | --- | --- | --- | --- | --- | --- | --- | --- | --- | --- | --- |
| CC(C)CNC(=O)c1c(N)n(/N=C/c2cccnc2)c2nc3ccccc3nc12 | 412 | -2.8% (inactive) | -18% (inactive) | 105% | 1.93 | -1.56 | -0.113 | 17.7% (inactive) | -0.347 (inactive) | 4.3e-06 (inactive) | 0.00594 (inactive) | inactive | 35.6% (inactive) |
| O=C(COc1ccc(-c2nnc(N3CCCCC3)c3ccccc23)cc1)N1CCCCC1 | 373 | 1.4% (inactive) | -58.5% (inactive) | 89.7% | 0.333 | -0.404 | 1.13 | 5.65% (inactive) | -0.487 (inactive) | 2e-05 (inactive) | 0.00419 (inactive) | inactive | 34.6% (inactive) |
| COc1ccc(OC)c(C2/C(=C(\O)c3ccc(OC)c(Cl)c3)C(=O)C(=O)N2CCN(C)C)c1 (stereo unspecified) | 680 | -6.8% (inactive) | -97.8% (inactive) | 173% | -0.468 | -0.414 | -1.65 | -2.91% (inactive) | -0.449 (inactive) | -3.7e-05 (inactive) | 0.00525 (inactive) | inactive | 14% (inactive) |
| Cc1nc(=O)c(-c2ccccc2)c(C)n1-c1ccc(S(N)(=O)=O)cc1 | 568 | -4.9% (inactive) | -74.8% (inactive) | 154% | 0.3 | 0.245 | 1.29 | 7.93% (inactive) | -0.406 (inactive) | -4.5e-05 (inactive) | 0.00537 (inactive) | inactive | -8.67% (inactive) |
| O=C1C2ON(c3ccccc3)C(c3cccnc3)C2C(=O)N1Cc1ccccc1 (stereo unspecified) | 620 | -11% (inactive) | -48.8% (inactive) | 177% | 0.802 | 0.656 | -1.11 | 2.71% (inactive) | -0.512 (inactive) | -5.7e-05 (inactive) | 0.00545 (inactive) | inactive | -1.68% (inactive) |
| CCOC(=O)/C(C#N)=C1/SC(CCO)C(=O)N1c1ccccc1 (stereo unspecified) | 541 | -19.2% (inactive) | -6.8% (inactive) | 122% | -0.811 | 0.0733 | 0.776 | -2.59% (inactive) | -0.373 (inactive) | -2e-05 (inactive) | 0.00516 (inactive) | inactive | -8.39% (inactive) |
| COCC(C)Nc1ncnc2c1cnn2-c1ccc(Cl)cc1 (stereo unspecified) | 607 | -19.2% (inactive) | -34.4% (inactive) | 170% | 1.51 | -0.865 | 0.282 | 3.42% (inactive) | -0.398 (inactive) | -1.2e-05 (inactive) | 0.00516 (inactive) | inactive | 18.7% (inactive) |
| Cc1cc(=O)oc(C)c1C(=O)NC12CC3CC(CC(C3)C1)C2 | 739 | -12.2% (inactive) | -66.8% (inactive) | 166% | -0.0351 | 0.102 | 0.73 | -6.48% (inactive) | -0.455 (inactive) | -5.7e-05 (inactive) | 0.00545 (inactive) | inactive | 6.04% (inactive) |
| C=CCOc1ccc(/C(O)=C2\C(=O)C(=O)N(CCN(C)C)C2c2cccs2)cc1 (stereo unspecified) | 642 | 2.8% (inactive) | -0.3% (inactive) | 181% | 0.295 | 1.17 | 0.318 | 12.8% (inactive) | -0.469 (inactive) | -6.6e-05 (inactive) | 0.00599 (inactive) | inactive | 10.2% (inactive) |
| Cc1ccc(-n2ncc3c(NCc4ccc5c(c4)OCO5)ncnc32)c(C)c1 | 543 | -12.5% (inactive) | -35.3% (inactive) | 135% | -0.519 | 1.64 | -0.848 | 11.4% (inactive) | -0.376 (inactive) | 4.1e-06 (inactive) | 0.0052 (inactive) | inactive | 47.1% (inactive) |
| O=C(NCc1cccnc1)NC(C(F)(F)F)C(F)(F)F | 671 | -1.2% (inactive) | -24.5% (inactive) | 148% | 0.957 | -0.408 | -4.89 | 1.63% (inactive) | -0.454 (inactive) | -5.1e-05 (inactive) | 0.00444 (inactive) | inactive | -3.5% (inactive) |
| CCOc1ccccc1C(=O)NCCCCCC(=O)O | 421 | -9.4% (inactive) | -419% (inactive) | 193% | 0.279 | -0.756 | 0.2 | 1.42% (inactive) | -0.472 (inactive) | -9.6e-05 (inactive) | 0.00537 (inactive) | inactive | 0.493% (inactive) |
| C=CCN(C)CCCNC(=O)/C=N/O | 585 | -6.9% (inactive) | 22.6% (inactive) | 87% | 1.68 | -0.8 | -0.822 | 31.4% (inactive) | -0.504 (inactive) | -8.8e-05 (inactive) | 0.00593 (inactive) | inactive | -9.97% (inactive) |
| CN(CCOC(=O)c1ccc2c(c1)OCCO2)Cc1ccccc1 | 661 | -16.5% (inactive) | -9.5% (inactive) | 184% | 0.691 | -0.671 | 1.4 | 5.35% (inactive) | -0.472 (inactive) | -0.000111 (inactive) | 0.00763 (inactive) | inactive | 69.7% (active) |
| CCSc1nnc(NC(=O)NC(CC)(C(F)(F)F)C(F)(F)F)s1 | 704 | 0.5% (inactive) | -56.3% (inactive) | 140% | -0.466 | -0.955 | -0.238 | 9.07% (inactive) | -0.431 (inactive) | -5e-05 (inactive) | 0.00857 (inactive) | inactive | 22.7% (inactive) |
| C=C(C)Cn1c(-c2ccc(OC)cc2)nc2ccccc21 | 377 | 0.8% (inactive) | -113% (inactive) | 157% | -0.296 | -0.903 | 0.627 | -6.86% (inactive) | -0.461 (inactive) | -0.000111 (inactive) | 0.00384 (inactive) | inactive; toxic | 25.6% (inactive) |
| COc1cc(C)nc(Nc2nc(C)c(C(C)=O)s2)n1 | 393 | 0% (inactive) | -89% (inactive) | 125% | 1.97 | -1.71 | -0.786 | 43.2% (inactive) | -0.456 (inactive) | -8.3e-05 (inactive) | 0.00495 (inactive) | inactive | 46.4% (inactive) |
| O=C(NCCCN1CCOCC1)C1(c2ccccc2)CCOCC1 | 610 | -2% (inactive) | 14.3% (inactive) | 91.3% | -0.279 | 1.09 | -0.449 | -3.95% (inactive) | -0.501 (inactive) | -2.1e-05 (inactive) | 0.0058 (inactive) | inactive | 19.5% (inactive) |
| CC(C)CCNc1nc2c(cc1C#N)COC(C)(C)C2 | 536 | -6.5% (inactive) | -22.1% (inactive) | 143% | 1.89 | -0.595 | -1.16 | 22.1% (inactive) | -0.426 (inactive) | -5.9e-05 (inactive) | 0.00455 (inactive) | inactive | -19.8% (inactive) |
| Cc1cc(=O)oc2c(CN3CCC(C)CC3)c(O)c(Cl)cc12 | 654 | -6.9% (inactive) | -12% (inactive) | 171% | 0.311 | 0.013 | 0.217 | 1.12% (inactive) | -0.0249 (inactive) | 4.3e-06 (inactive) | 0.00736 (inactive) | inactive | -2.21% (inactive) |
| O=c1c(-c2ccc(Cl)cc2)[n+]([O-])c2ccccc2n1O | 517 | -16.1% (inactive) | -12.5% (inactive) | 170% | 0.0473 | 0.796 | 0.573 | 15.9% (inactive) | -0.31 (inactive) | -3.9e-05 (inactive) | 0.0132 (active) | inactive | 33.5% (inactive) |
| C=C(C)CN(CC)CCC(=O)Nc1ccc(OC)cc1OC | 486 | -7.5% (inactive) | -273% (inactive) | 172% | -0.562 | 0.149 | 0.762 | -7.28% (inactive) | -0.424 (inactive) | -3.9e-05 (inactive) | 0.0048 (inactive) | inactive | 11.3% (inactive) |
| Cn1c(=O)c2c(nc(NCc3ccc4c(c3)OCO4)n2Cc2ccccc2Cl)n(C)c1=O | 634 | -6% (inactive) | -29.1% (inactive) | 104% | 0.0435 | 2.04 | 0.82 | -2.09% (inactive) | -0.41 (inactive) | -9.6e-06 (inactive) | 0.00449 (inactive) | inactive | -8.68% (inactive) |
| Cn1c[n+](C)cc1/C=N/O | 710 | -2% (inactive) | -108% (inactive) | 159% | -0.468 | 0.134 | -0.77 | 0.671% (inactive) | -0.459 (inactive) | -6.2e-05 (inactive) | 0.00537 (inactive) | inactive | -4.46% (inactive) |
| Cc1cc(N2C(=O)C(=O)/C(=C(/O)c3ccc(F)cc3)C2c2cccc(Br)c2)no1 (stereo unspecified) | 478 | 2.6% (inactive) | 2.7% (inactive) | 145% | 0.015 | 0.305 | 1.03 | 1.04% (inactive) | -0.439 (inactive) | -4.6e-05 (inactive) | 0.00551 (inactive) | inactive | 15.6% (inactive) |
| NC(=O)C(c1ccccc1)C1CCCC1 (stereo unspecified) | 603 | -8.2% (inactive) | -33.8% (inactive) | 113% | 1.58 | -0.32 | -0.629 | -3.95% (inactive) | -0.409 (inactive) | -4.8e-05 (inactive) | 0.00443 (inactive) | inactive | -3.81% (inactive) |
| C=CCc1cccc(CNc2nc3ccccc3n2C(C)C)c1O | 653 | 4.4% (inactive) | 17.8% (inactive) | 145% | -1.18 | 1.98 | 1.18 | -3.95% (inactive) | -0.502 (inactive) | -9.2e-05 (inactive) | 0.00595 (inactive) | inactive | 2.16% (inactive) |
